According to ChEMBL document CHEMBL5724801, “EUbOPEN Chemogenomics Library - Multiplex” (2024):
Where “and” joins values, the source holds several entries; their conditions need not be identical. Equal values may be shown once.

Tested on: HEK-293T
Experiment: Multiplex assay against HEK293T
Format: toxicity, cell-based
Conditions: human
Method in brief: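 Cells were classed with CellPathfinder machine-learning gating, first as Hoechst high-intensity objects or normal cells, then (normal cells) as healthy, pyknosed or fragmented nuclei, and finally (pyknosed cells) as mitotic or apoptotic. Staining of live cells at seeding used Hoechst33342, BioTracker Green Microtubule Cytoskeleton Dye, MitoTracker Red and Annexin V Alexa Fluor 680, with imaging on a CQ1 microscope at 37°C and 5% CO2 after compound addition. Tubulin, mitochondrial-mass and membrane-permeability phenotypes are per cents of healthy-nucleus cells.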

[1] = 12 h, 1 µM, compound concentration 1 uM
[2] = 12 h, 10 µM, compound concentration 10 uM
[3] = 24 h, 1 µM, compound concentration 1 uM
[4] = 24 h, 10 µM, compound concentration 10 uM
[5] = 48 h, 1 µM, compound concentration 1 uM
[6] = 48 h, 10 µM, compound concentration 10 uM

O=C1COc2nccc(-c3ccccc3F)c2CN1Cc1cc(C(F)(F)F)cc(C(F)(F)F)c1
Population Apoptotic (%) [1]: 31% and 51% | Population Fragmented Nuclei (%) [1]: 8% and 4% | Population Healthy Nuclei (%) [1]: 80% and 83% | Population Hoechst High Intensity Objects (%) [1]: 5% and 10% | Population Membrane Permeable-Phenotype (%) [1]: 0% | Population Mitochondria Different-Phenotype (%) [1]: 41% and 67% | Population Mitotic Cells (%) [1]: 68% and 48% | Population Normal (%) [1]: 94% and 89% | Population Pyknosed Nuclei (%) [1]: 10% and 11% | Population Tubulin-Different-Phenotype (%) [1]: 27% and 20% | Total Cell Count [1]: 397 and 333 | Population Apoptotic (%) [2]: 38% and 57% | Population Fragmented Nuclei (%) [2]: 10% and 8% | Population Healthy Nuclei (%) [2]: 76% and 79% | Population Hoechst High Intensity Objects (%) [2]: 9% and 5% | Population Membrane Permeable-Phenotype (%) [2]: 0% | Population Mitochondria Different-Phenotype (%) [2]: 67% and 76% | Population Mitotic Cells (%) [2]: 61% and 42% | Population Normal (%) [2]: 90% and 94% | Population Pyknosed Nuclei (%) [2]: 13% and 12% | Population Tubulin-Different-Phenotype (%) [2]: 68% and 39% | Total Cell Count [2]: 475 and 382 | Population Apoptotic (%) [3]: 21% and 59% | Population Fragmented Nuclei (%) [3]: 8% and 5% | Population Healthy Nuclei (%) [3]: 84% and 87% | Population Hoechst High Intensity Objects (%) [3]: 3% and 8% | Population Membrane Permeable-Phenotype (%) [3]: 0% | Population Mitochondria Different-Phenotype (%) [3]: 32% and 39% | Population Mitotic Cells (%) [3]: 78% and 40% | Population Normal (%) [3]: 96% and 91% | Population Pyknosed Nuclei (%) [3]: 7% and 6% | Population Tubulin-Different-Phenotype (%) [3]: 23% and 12% | Total Cell Count [3]: 517 and 428 | Population Apoptotic (%) [4]: 52% and 36% | Population Fragmented Nuclei (%) [4]: 10% and 7% | Population Healthy Nuclei (%) [4]: 76% and 79% | Population Hoechst High Intensity Objects (%) [4]: 5% | Population Membrane Permeable-Phenotype (%) [4]: 0% | Population Mitochondria Different-Phenotype (%) [4]: 71% and 72% | Population Mitotic Cells (%) [4]: 47% and 63% | Population Normal (%) [4]: 94% | Population Pyknosed Nuclei (%) [4]: 13% and 12% | Population Tubulin-Different-Phenotype (%) [4]: 68% and 44% | Total Cell Count [4]: 520 and 492 | Population Apoptotic (%) [5]: 27% and 38% | Population Fragmented Nuclei (%) [5]: 13% and 9% | Population Healthy Nuclei (%) [5]: 80% and 81% | Population Hoechst High Intensity Objects (%) [5]: 2% and 4% | Population Membrane Permeable-Phenotype (%) [5]: 0% | Population Mitochondria Different-Phenotype (%) [5]: 29% and 23% | Population Mitotic Cells (%) [5]: 72% and 61% | Population Normal (%) [5]: 97% and 95% | Population Pyknosed Nuclei (%) [5]: 6% and 8% | Population Tubulin-Different-Phenotype (%) [5]: 14% and 12% | Total Cell Count [5]: 743 and 574 | Population Apoptotic (%) [6]: 44% and 56% | Population Fragmented Nuclei (%) [6]: 13% and 11% | Population Healthy Nuclei (%) [6]: 75% and 80% | Population Hoechst High Intensity Objects (%) [6]: 3% and 2% | Population Membrane Permeable-Phenotype (%) [6]: 0% | Population Mitochondria Different-Phenotype (%) [6]: 63% and 51% | Population Mitotic Cells (%) [6]: 55% and 43% | Population Normal (%) [6]: 96% and 97% | Population Pyknosed Nuclei (%) [6]: 11% and 7% | Population Tubulin-Different-Phenotype (%) [6]: 46% and 25% | Total Cell Count [6]: 713 and 669

COc1ccc(Cl)cc1[C@]1(F)C(=O)Nc2cc(C(F)(F)F)ccc21 [FLINDOKALNER]
Population Apoptotic (%) [1]: 8.33% and 8.73% | Population Fragmented Nuclei (%) [1]: 2.3% and 5.16% | Population Hoechst High Intensity Objects (%) [1]: 0% | Population Membrane Permeable-Phenotype (%) [1]: 0.56% and 0% | Population Mitochondria Different-Phenotype (%) [1]: 45.76% and 33.33% | Population Mitotic Cells (%) [1]: 91.67% and 91.27% | Population Normal (%) [1]: 100% | Population Pyknosed Nuclei (%) [1]: 39.47% and 81.29% | Total Cell Count [1]: 304 and 155 | Population Apoptotic (%) [2]: 11.41% and 18.18% | Population Fragmented Nuclei (%) [2]: 2.47% and 3.73% | Population Hoechst High Intensity Objects (%) [2]: 0.54% and 0% | Population Membrane Permeable-Phenotype (%) [2]: 0.48% and 0% | Population Mitochondria Different-Phenotype (%) [2]: 38.16% and 26.32% | Population Mitotic Cells (%) [2]: 88.59% and 81.82% | Population Normal (%) [2]: 99.46% and 100% | Population Pyknosed Nuclei (%) [2]: 40.82% and 82.09% | Total Cell Count [2]: 367 and 134 | Population Apoptotic (%) [3]: 16.18% and 15.32% | Population Fragmented Nuclei (%) [3]: 1.01% and 6.17% | Population Hoechst High Intensity Objects (%) [3]: 0% | Population Membrane Permeable-Phenotype (%) [3]: 3.37% and 0% | Population Mitochondria Different-Phenotype (%) [3]: 17.98% and 10.71% | Population Mitotic Cells (%) [3]: 83.82% and 84.68% | Population Normal (%) [3]: 100% | Population Pyknosed Nuclei (%) [3]: 27.36% and 76.54% | Population Tubulin-Different-Phenotype (%) [3]: 11.8% and 10.71% | Population Apoptotic (%) [4]: 13.79% and 23.64% | Population Fragmented Nuclei (%) [4]: 2.57% and 5.62% | Population Healthy Nuclei (%) [4]: 68.77% and 25.62% | Population Hoechst High Intensity Objects (%) [4]: 0.2% and 0% | Population Membrane Permeable-Phenotype (%) [4]: 0.86% and 0% | Population Mitochondria Different-Phenotype (%) [4]: 23.28% and 12.2% | Population Mitotic Cells (%) [4]: 86.21% and 76.36% | Population Normal (%) [4]: 99.8% and 100% | Population Pyknosed Nuclei (%) [4]: 28.66% and 68.75% | Population Fragmented Nuclei (%) [5]: 2.21% and 2.93% | Population Healthy Nuclei (%) [5]: 85.07% and 54.63% | Population Hoechst High Intensity Objects (%) [5]: 0% | Population Membrane Permeable-Phenotype (%) [5]: 4.29% and 2.68% | Population Mitochondria Different-Phenotype (%) [5]: 14.16% and 20.54% | Population Mitotic Cells (%) [5]: 96% and 72.41% | Population Normal (%) [5]: 100% | Population Apoptotic (%) [6]: 9.02% and 19.67% | Population Fragmented Nuclei (%) [6]: 2.19% and 4.66% | Population Healthy Nuclei (%) [6]: 86.19% and 63.73% | Population Hoechst High Intensity Objects (%) [6]: 0% and 0.52% | Population Membrane Permeable-Phenotype (%) [6]: 7.07% and 1.63% | Population Mitochondria Different-Phenotype (%) [6]: 21.1% and 21.95% | Population Mitotic Cells (%) [6]: 90.98% and 80.33% | Population Normal (%) [6]: 100% and 99.48% | Population Pyknosed Nuclei (%) [6]: 11.62% and 31.61%
